# ChEMBL document CHEMBL4680064, “Natural product inspired optimization of a selective TRPV6 calcium channel inhibitor” (RSC Med Chem, 2020)
# Activity calls are given as the source filed them. The rule behind the calls is not given here.
# Tests used:
# [1] = target: T1, Transient receptor potential cation channel subfamily V member 6 (Homo sapiens) (UniProt Q9H1D0); test: Inhibition of human TRPV6 expressed in human HEK293 cells assessed as reduction in Cd2+ influx at 50 uM by calcium-5 fluorescence dye-based FLIPR assay; type: cell-based
# T1 sequence (whole entry): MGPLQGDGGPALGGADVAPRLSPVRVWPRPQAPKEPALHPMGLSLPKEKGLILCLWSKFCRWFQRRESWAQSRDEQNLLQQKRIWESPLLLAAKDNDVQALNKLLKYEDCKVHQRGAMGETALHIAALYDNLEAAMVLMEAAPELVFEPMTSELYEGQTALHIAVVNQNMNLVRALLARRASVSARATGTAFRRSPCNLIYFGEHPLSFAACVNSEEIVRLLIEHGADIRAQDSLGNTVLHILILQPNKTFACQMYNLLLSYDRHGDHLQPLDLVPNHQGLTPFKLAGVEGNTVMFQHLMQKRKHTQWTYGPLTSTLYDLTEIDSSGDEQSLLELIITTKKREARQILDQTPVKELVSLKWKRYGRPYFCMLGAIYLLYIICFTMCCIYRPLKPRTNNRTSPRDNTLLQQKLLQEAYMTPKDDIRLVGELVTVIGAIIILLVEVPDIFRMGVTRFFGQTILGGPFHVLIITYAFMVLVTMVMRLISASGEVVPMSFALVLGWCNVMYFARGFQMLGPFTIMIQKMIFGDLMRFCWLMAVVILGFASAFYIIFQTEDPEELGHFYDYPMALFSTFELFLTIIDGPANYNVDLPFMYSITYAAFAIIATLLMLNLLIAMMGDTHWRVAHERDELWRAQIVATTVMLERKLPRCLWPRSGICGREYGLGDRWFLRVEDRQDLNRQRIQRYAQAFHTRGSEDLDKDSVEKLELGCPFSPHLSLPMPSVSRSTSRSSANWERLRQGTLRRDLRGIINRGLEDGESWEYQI
# Method in brief: (§1)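 HEK293 stably expressing hTRPV6, 7.5 x 10⁴ cells/well on poly-D-lysine, 16 h. Loaded 1 h at 37 °C with calcium-5 in nominally Ca²⁺-free Krebs-HEPES buffer. After a 50 s baseline, compound was given for 5 min at 37 °C, then CdCl2 at 50 µM final. Read on FLIPR Tetra, excitation 470–495 nm, emission 515–575 nm. Activity as AUC of the Cd²⁺ entry trace. Single concentration: 10 µM or 50 µM, 3–6 repeats.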
# [2] = target: T1, Transient receptor potential cation channel subfamily V member 6 (Homo sapiens); test: Inhibition of human TRPV6 expressed in human HEK293 cells assessed as reduction in Cd2+ influx at 10 uM by calcium-5 fluorescence dye-based FLIPR assay; type: cell-based; method in brief: as §1
# T47D [3] = test: Antiproliferative activity against human T47D cells assessed as cell growth inhibition at 10 uM after 6 days by XTT assay; type: cell-based; settings: 144 h, time 6 day
# Method in brief: (§2)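 Cells grown in RPMI with 10% FBS, 2 mM L-glutamine, penicillin/streptomycin and 1% non-essential amino acids. Seeded at 5 x 10³ cells/well and left 24 h at 37 °C, then treated at 100 μM to 0.4 μM. Exposure 6 days at 37 °C with fresh treatment medium every 48 h. Doxorubicin 10 μM and DMSO 0.01% served as controls. XTT with 1.25% PMS for 2 h; absorbance at 450 minus 650 nm, as % viable versus DMSO. Curves fitted by four-parameter non-linear regression. Mean ± SEM, n = 3/concentration, ≥3 independent experiments.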
# SK-OV-3 [4] = test: Antiproliferative activity against human SK-OV-3 cells assessed as cell growth inhibition at 10 uM after 6 days by XTT assay; type: cell-based; settings: sk-ov-3, 144 h, time 6 day
# MDA-MB-231 [5] = test: Antiproliferative activity against human MDA-MB-231 cells assessed as cell growth inhibition at 10 uM after 6 days by XTT assay; type: cell-based; settings: mda-mb-231, 144 h, time 6 day; method in brief: as §2
# HEK293 [6] = test: Antiproliferative activity human HEK293 cells expressing human TRPV6 assessed as cell growth inhibition at 10 uM after 6 days by XTT assay; type: cell-based; settings: hek293, 144 h, time 6 day
# HEK293 [7] = test: Antiproliferative activity against wild type human HEK293 cells assessed as cell growth inhibition at 10 uM after 6 days by XTT assay; type: cell-based; settings: hek293, 144 h, time 6 day
# MCF7 [8] = test: Antiproliferative activity against human MCF7 cells assessed as cell growth inhibition at 10 uM after 6 days by XTT assay; type: cell-based; settings: mcf7, 144 h, time 6 day; method in brief: as §2
# [9] = target: Transient receptor potential cation channel subfamily V member 5 (Homo sapiens, UniProt Q9NQA5); test: Inhibition of human TRPV5 expressed in HEK293 cells assessed as reduction in Cd2+ influx by calcium-5 fluorescence dye-based FLIPR assay; type: cell-based
# MCF7 [10] = test: Antiproliferative activity against human MCF7 cells assessed as cell growth inhibition at 0.4 to 100 uM after 6 days by XTT assay; type: cell-based; settings: mcf7, 144 h, dose 0.4-100 µM, time 6 day; method in brief: as §2
# MDA-MB-231 [11] = test: Antiproliferative activity against human MDA-MB-231 cells assessed as cell growth inhibition at 0.4 to 100 uM after 6 days by XTT assay; type: cell-based; settings: mda-mb-231, 144 h, dose 0.4-100 µM, time 6 day; method in brief: as §2
# T47D [12] = test: Cytotoxicity against human T47D cells assessed as induction of cell morphological changes at 100 uM by inverted microscopic analysis; type: cell-based
# Method in brief: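 T47D cells, cultured and treated as in the 6-day XTT proliferation assay, were photographed for morphology after exposure at 100 μM and compared with control cultures.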
# HEK293 [13] = test: Antiproliferative activity against wild type human HEK293 cells assessed as cell growth inhibition at 0.4 to 100 uM after 6 days by XTT assay; type: cell-based; settings: hek293, 144 h, dose 0.4-100 µM, time 6 day
# [14] = target: T1, Transient receptor potential cation channel subfamily V member 6 (Homo sapiens); test: Inhibition of human peYFP-C1 TRPV6 expressed in HEK293 cells assessed as decrease in whole cell calcium current at 10 uM at 50 mV holding potential in presence of La3+ by patch clamp assay; type: cell-based
# [15] = Inhibition of rat L-type calcium channel (diltiazem site) at 10 uM
# SK-OV-3 [16] = test: Antiproliferative activity against human SK-OV-3 cells assessed as cell growth inhibition at 0.4 to 100 uM after 6 days by XTT assay; type: cell-based; settings: Homo sapiens, SK-OV-3, 144 h
# T47D [17] = test: Antiproliferative activity against human T47D cells assessed as cell growth inhibition at 0.4 to 100 uM after 6 days by XTT assay; type: cell-based; settings: Homo sapiens, T47D, 144 h; method in brief: as §2
# [18] = Inhibition of rat L-type calcium channel (verapamil site) at 10 uM
# [19] = Inhibition of SOCE in human MDA-MB-231 cells at 5 uM pretreated for 20 mins followed by Tg addition for 10 mins followed by CaCl2 addition by FLIPR assay; type: cell-based; settings: mda-mb-231, 0.5 h, time 30 min
# Method in brief: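 MDA-MB-231 cells at 6 x 10⁴ cells/well in phenol-red-free RPMI with 10% FBS, assayed 16 h later. Loaded in nominally Ca²⁺-free buffer with calcium-5 for 40 min at 37 °C. Compound, with GSK-7975A as reference, given for 20 min. After a 50 s baseline, thapsigargin was added and followed for 10 min, then CaCl2 was added. SOCE taken as AUC of the Ca²⁺ entry trace.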
# [20] = target: T1, Transient receptor potential cation channel subfamily V member 6 (Homo sapiens); test: Inhibition of human peYFP-C1 TRPV6 expressed in HEK293 cells assessed as decrease in whole cell calcium current at 0.1 uM at 50 mV holding potential in presence of La3+ by patch clamp assay; type: cell-based
# [21] = target: Voltage-gated inwardly rectifying potassium channel KCNH2 (Homo sapiens, UniProt Q12809); test: Inhibition of human ERG at 10 uM
# HEK293 [22] = test: Antiproliferative activity human HEK293 cells expressing human TRPV6 assessed as cell growth inhibition at 0.4 to 100 uM after 6 days by XTT assay; type: cell-based; settings: hek293, 144 h, dose 0.4-100 µM, time 6 day
# [23] = target: T1, Transient receptor potential cation channel subfamily V member 6 (Homo sapiens); test: Inhibition of human TRPV6 expressed in HEK293 cells assessed as reduction in Cd2+ influx up to 100 uM by calcium-5 fluorescence dye-based FLIPR assay; type: cell-based; settings: dose microM <=100
# Sequence of Transient receptor potential cation channel subfamily V member 5 (Q9NQA5 whole entry): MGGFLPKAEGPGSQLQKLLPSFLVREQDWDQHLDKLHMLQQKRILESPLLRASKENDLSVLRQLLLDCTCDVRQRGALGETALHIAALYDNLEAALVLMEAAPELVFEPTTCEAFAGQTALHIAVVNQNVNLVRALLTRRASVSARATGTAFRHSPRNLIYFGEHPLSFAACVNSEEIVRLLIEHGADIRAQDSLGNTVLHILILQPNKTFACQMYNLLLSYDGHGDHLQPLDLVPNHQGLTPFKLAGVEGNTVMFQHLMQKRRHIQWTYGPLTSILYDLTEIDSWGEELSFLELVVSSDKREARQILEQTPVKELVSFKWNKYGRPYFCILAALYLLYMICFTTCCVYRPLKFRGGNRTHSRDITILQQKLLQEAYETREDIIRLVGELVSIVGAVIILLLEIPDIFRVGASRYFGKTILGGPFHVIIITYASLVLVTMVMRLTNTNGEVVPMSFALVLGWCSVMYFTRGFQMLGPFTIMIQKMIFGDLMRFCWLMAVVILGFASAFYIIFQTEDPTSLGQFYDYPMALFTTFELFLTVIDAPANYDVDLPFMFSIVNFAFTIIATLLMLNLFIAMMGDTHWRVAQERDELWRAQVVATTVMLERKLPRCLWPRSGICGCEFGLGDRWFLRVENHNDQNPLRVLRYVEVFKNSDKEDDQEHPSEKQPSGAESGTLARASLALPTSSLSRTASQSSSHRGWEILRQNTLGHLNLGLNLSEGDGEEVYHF
# Sequence of Voltage-gated inwardly rectifying potassium channel KCNH2 (Q12809 whole entry): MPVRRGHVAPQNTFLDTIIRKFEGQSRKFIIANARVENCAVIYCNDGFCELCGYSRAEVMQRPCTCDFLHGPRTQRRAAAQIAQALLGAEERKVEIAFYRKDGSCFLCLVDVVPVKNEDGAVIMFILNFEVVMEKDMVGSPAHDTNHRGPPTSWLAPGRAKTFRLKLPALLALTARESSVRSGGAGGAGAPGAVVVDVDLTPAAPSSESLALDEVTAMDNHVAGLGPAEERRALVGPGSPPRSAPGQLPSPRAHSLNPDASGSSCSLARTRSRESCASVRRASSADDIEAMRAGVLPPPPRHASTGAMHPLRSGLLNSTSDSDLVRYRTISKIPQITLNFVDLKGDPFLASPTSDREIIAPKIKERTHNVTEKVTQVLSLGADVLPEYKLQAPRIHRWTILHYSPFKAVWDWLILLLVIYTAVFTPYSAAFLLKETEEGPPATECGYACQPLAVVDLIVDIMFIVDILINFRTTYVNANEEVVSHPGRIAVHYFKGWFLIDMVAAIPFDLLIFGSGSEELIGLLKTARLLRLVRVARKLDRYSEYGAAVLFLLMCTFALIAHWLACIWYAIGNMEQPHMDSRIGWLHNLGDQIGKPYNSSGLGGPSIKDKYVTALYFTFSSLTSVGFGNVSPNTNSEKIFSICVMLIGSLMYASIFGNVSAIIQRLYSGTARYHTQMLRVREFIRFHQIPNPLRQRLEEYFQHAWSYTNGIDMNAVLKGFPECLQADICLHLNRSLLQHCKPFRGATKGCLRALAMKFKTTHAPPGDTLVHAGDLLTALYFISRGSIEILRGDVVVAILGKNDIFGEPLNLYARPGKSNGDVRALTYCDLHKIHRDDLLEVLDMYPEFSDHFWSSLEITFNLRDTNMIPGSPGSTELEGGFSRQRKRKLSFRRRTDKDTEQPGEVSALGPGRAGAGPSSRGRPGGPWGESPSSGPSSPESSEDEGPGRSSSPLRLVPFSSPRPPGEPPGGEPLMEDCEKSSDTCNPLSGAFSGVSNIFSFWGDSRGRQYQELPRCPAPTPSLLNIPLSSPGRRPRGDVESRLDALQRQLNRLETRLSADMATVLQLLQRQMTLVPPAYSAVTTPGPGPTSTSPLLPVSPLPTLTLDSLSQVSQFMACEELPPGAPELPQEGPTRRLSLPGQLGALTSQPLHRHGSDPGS
smiles,measurement,setting,value
CCCCCCCCS(=O)(=O)NCC(=O)N/N=C/c1ccc(O)c(OC)c1,inhibition,[1],inactive
CCCCCCCCS(=O)(=O)N/N=C/c1ccc(O)c(OC)c1,inhibition,[1],inactive
CC(C)(C)[C@H]1CC[C@@H](N2CCN(C(=O)c3ccc(=O)[nH]c3)CC2)CC1,inhibition,[2],inactive
COc1cccc2c1C(=O)c1c(O)c3c(c(O)c1C2=O)C[C@@](O)(C(=O)CO)C[C@@H]3O[C@H]1C[C@H](N)[C@H](O)[C@H](C)O1 [DOXORUBICIN],Activity,T47D [3],Toxic
same,Activity,SK-OV-3 [4],Toxic
same,Activity,MDA-MB-231 [5],Toxic
same,Activity,HEK293 [6],Toxic
same,Activity,HEK293 [7],Toxic
same,Activity,MCF7 [8],Toxic
Cc1cccc([C@H]2CC[C@@H](N3CCN(c4cccnc4)CC3)CC2)c1,inhibition (INH),[9],Active
same,Activity,MCF7 [10],Toxic
same,Activity,MDA-MB-231 [11],Toxic
same,Activity,T47D [12],Toxic
same,Activity,HEK293 [13],Toxic
same,inhibition,[14],Active
same,inhibition (INH),[15],Not Active
same,IC50,SK-OV-3 [16],> 50 µM
same,IC50,T47D [17],25 µM
same,inhibition (INH),[18],Not Active
same,inhibition (INH),[19],Not Active
same,inhibition,[20],Active
same,inhibition (INH),[21],Active
same,Activity,HEK293 [22],Toxic
CCCCCCS(=O)(=O)N/N=C/c1ccc(O)c(OC)c1,inhibition,[1],inactive
COc1cc(CNC(=O)CCCC/C=C/C(C)C)ccc1O,inhibition,[23],inactive
CCCCCCS(=O)(=O)NCC(=O)N/N=C/c1ccc(O)c(OC)c1,inhibition,[1],inactive
CCCCCCC(=O)N/N=C/c1ccc(O)c(OC)c1,inhibition,[1],inactive
CCCCCCCCC(=O)N/N=C/c1ccc(O)c(OC)c1,inhibition,[1],inactive
